# Legend:
# PC-12 [1] = assay: Cytotoxicity against rat PC12 cells at 0.1 to 50 uM after 4 hrs; type: cell-based; details: pc-12, 2 days, in the assay text read “after 2 days” for “after 4 hrs”
# Procedure, shortened: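 MTT viability in PC-12 cells (DSMZ) in DMEM with 10% HS, 5% FBS and pen/strep; 5 × 10^4 cells/mL seeded, 1 h at 37 °C, then MeOH or DMSO stocks diluted in DMEM to 50, 20, 10, 1, 0.1 µM. Cells exposed 2 days at 37 °C, 5% CO2. MTT added for 4 h, SDS lysis overnight, OD 544 nm. Quadruplicate, mean ± SD; 0.2% MeOH/1% DMSO taken as 100% viability.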
# PC-12 [2] = assay: Induction of neuritogenic activity in rat PC12 cells assessed as cells with length of one cell diameter at 50 uM after 48 hrs by phase contrast microscope; type: functional
# Procedure, shortened: (§1)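 PC-12 cells (DSMZ) were primed 5 days in DMEM with 1% HS, 0.5% FBS and 50 ng/mL NGF, then put back in full-serum DMEM. Cells were dispersed through a 21-gauge needle, seeded at 1 × 10^5 cells/mL on collagen-coated wells and allowed 4 h. Compound at final 20 or 50 µM (0.2% MeOH or DMSO) for 48 h; NGF 50 ng/mL control. Phase-contrast scoring of 300 cells in three areas of two wells.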
# PC-12 [3] = assay: Induction of neuritogenic activity in rat PC12 cells assessed as round cells without differention at 50 uM after 48 hrs by phase contrast microscope; type: functional; procedure, shortened: as §1
# PC-12 [4] = assay: Induction of neuritogenic activity in rat PC12 cells assessed as cells with longer than one cell diameter at 50 uM after 48 hrs by phase contrast microscope; type: functional; procedure, shortened: as §1
# PC-12 [5] = assay: Induction of neuritogenic activity in rat PC12 cells assessed as round cells without differention at 20 uM after 48 hrs by phase contrast microscope; type: functional; procedure, shortened: as §1
# PC-12 [6] = assay: Induction of neuritogenic activity in rat PC12 cells assessed as cells with length of one cell diameter at 20 uM after 48 hrs by phase contrast microscope; type: functional; procedure, shortened: as §1
# PC-12 [7] = assay: Induction of neuritogenic activity in rat PC12 cells assessed as cells with flattened appearance at 50 uM after 48 hrs by phase contrast microscope; type: functional; procedure, shortened: as §1
# PC-12 [8] = assay: Induction of neuritogenic activity in rat PC12 cells assessed as cells with flattened appearance at 20 uM after 48 hrs by phase contrast microscope; type: functional; procedure, shortened: as §1
Structure (SMILES),Activity (PC-12 [1]),Activity (PC-12 [2]) [%],Activity (PC-12 [3]) [%],Activity (PC-12 [4]) [%],Activity (PC-12 [5]) [%],Activity (PC-12 [6]) [%],Activity (PC-12 [7]) [%],Activity (PC-12 [8]) [%]
CCC(C)/C=C(C)/C=C/C=C/C=C/C(=O)c1c(O)c(-c2ccc(O)cc2)cn(O)c1=O (stereo not drawn) [FARINOSONE B],Non-toxic,,,,,,,
CCC(C)/C=C(C)/C=C/C=C/C=C/C(=O)c1c(O)c(-c2ccc(O)cc2)c[nH]c1=O (stereo not drawn) [FARINOSONE A],Non-toxic,60,30,10,60,40,,
CC(/C=C/C(=O)NC(CO)Cc1ccc(O)cc1)=C\C(C)CC(=O)O (stereo not drawn) [FARINOSONE C],Non-toxic,13,27,,47,,60,53

# — ChEMBL document CHEMBL1148946, “Farinosones A-C, neurotrophic alkaloidal metabolites from the entomogenous deuteromycete Paecilomyces farinosus” (J Nat Prod, 2004)
